Measurements taken from ChEMBL document CHEMBL1143856, “Iromycins from Streptomyces sp. and from synthesis: new inhibitors of the mitochondrial electron transport chain” (Bioorg Med Chem, 2008).

system: MCF7; test: Cytotoxicity against human MCF7 cells; assay type: functional, cell-based; details: not given
Summary of the method: (§1)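 Human gastric adenocarcinoma HM02, hepatocellular carcinoma HepG2 and breast adenocarcinoma MCF7 lines tested following NCI directives. Cytotoxicity expressed as IC50.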

SMILES | IC50
CCCc1c(C/C=C(\C)C/C=C/C(C)(C)O)[nH]c(=O)c(C)c1O [IROMYCIN B] | > 30 µM
CCCc1c(C/C=C(\C)C/C=C/C(C)C)[nH]c(=O)c(C)c1O [IROMYCIN A] | > 30 µM

system: L929; test: Cytotoxicity against mouse L929 fibroblasts; assay type: cell-based; details: not given

SMILES | IC50
CCCc1c(C/C=C(\C)C/C=C/C(C)(C)O)[nH]c(=O)c(C)c1O [IROMYCIN B] | 66 µM
C/C=C(\C)[C@H](O)[C@H](C)/C=C(C)/C=C/C/C(C)=C/Cc1nc(OC)c(OC)c(O)c1C [PIERICIDIN A] | 0.00043 µM
CCCc1c(C/C=C(\C)C/C=C/C(C)(C)C)[nH]c(=O)c(C)c1O [IROMYCIN S] | 10 µM
CCCc1c(C/C=C(\C)C/C=C/C(C)C)[nH]c(=O)c(C)c1O [IROMYCIN A] | 66 µM
CCCCC/C(C)=C/Cc1[nH]c(=O)c(C)c(O)c1CCC [IROMYCIN M] | 66 µM

biological target: Mitochondrial complex I; NADH oxidoreductase (Bos taurus, UniProt P25708+P52505); test: Inhibition of NADH-ubiquinone oxidoreductase assessed as NADH oxidase activity in bovine heart submitochondrial particles; assay type: protein-complex assay; details: not given
Summary of the method: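 Bovine heart mitochondria isolated by differential centrifugation and sonicated to submitochondrial particles. Assay buffer was 75 mM air-saturated Na/K phosphate, pH 7.4, with 1 mM EDTA and 1 mM MgCl2, and 42–219 µg/mL protein, at 30 °C. Inhibitors were added in methanol (≤2% v/v) with 4 min preincubation. Reaction started with 0.16 mM NADH; A340 decrease followed over 4 min. Means of 2–4 independent experiments.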

Chain of Mitochondrial complex I; NADH oxidoreductase (P25708 21-464 limits assumed, other chains not shown): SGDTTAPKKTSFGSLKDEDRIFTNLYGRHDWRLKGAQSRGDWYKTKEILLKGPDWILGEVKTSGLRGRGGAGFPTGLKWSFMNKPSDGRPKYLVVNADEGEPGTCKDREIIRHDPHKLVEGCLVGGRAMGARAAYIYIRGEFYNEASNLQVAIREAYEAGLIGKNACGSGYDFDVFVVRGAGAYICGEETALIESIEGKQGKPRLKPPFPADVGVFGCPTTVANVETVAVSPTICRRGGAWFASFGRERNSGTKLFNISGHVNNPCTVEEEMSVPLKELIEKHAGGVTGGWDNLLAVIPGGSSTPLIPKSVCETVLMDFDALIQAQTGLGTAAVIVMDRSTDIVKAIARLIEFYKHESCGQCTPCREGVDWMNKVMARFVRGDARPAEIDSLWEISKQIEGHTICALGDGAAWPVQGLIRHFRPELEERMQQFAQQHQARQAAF

SMILES | IC50
CCCc1c(C/C=C(\C)C/C=C/C(C)(C)O)[nH]c(=O)c(C)c1O [IROMYCIN B] | 17.8 µM
C/C=C(\C)[C@H](O)[C@H](C)/C=C(C)/C=C/C/C(C)=C/Cc1nc(OC)c(OC)c(O)c1C [PIERICIDIN A] | 0.005 µM
CCCc1c(CCC(C)CCCC(C)C)[nH]c(=O)c(C)c1O (centres undefined) [IROMYCIN AH] | 2.21 µM
CCCC1=C(C/C=C(\C)C/C=C/C(C)C)N=C(O)C(C)(O)C1=O (centres undefined) [IROMYCIN F] | > 25.3 µM
CCCc1c(C/C=C(\C)C/C=C/C(C)(C)O)[nH]c(=O)c(C)c1OC [IROMYCIN BM] | > 24.3 µM
CCCc1c(C/C=C(\C)C/C=C/C(C)O)[nH]c(=O)c(C)c1O (centres undefined) [IROMYCIN D] | > 26.5 µM
CCCc1c(C/C=C(\C)C/C=C/C(C)(C)C)oc(=O)c(C)c1O [IROMYCIN SO] | 15.1 µM
CCCc1c(C/C=C(\C)C/C=C/C(C)C)oc(=O)c(C)c1O [IROMYCIN AO] | > 26.6 µM
CCCc1c(C/C=C(\C)C/C=C/C(C)(C)C)[nH]c(=O)c(C)c1O [IROMYCIN S] | 0.183 µM
CCCCC/C(C)=C/Cc1oc(=O)c(C)c(O)c1CCC [IROMYCIN MO] | 8.55 µM
CCCc1c(C/C=C(\C)C/C=C/C(C)C)[nH]c(=O)c(C)c1O [IROMYCIN A] | 0.461 µM
CC/C=C/C/C(C)=C/Cc1[nH]c(=O)c(C)c(O)c1CCC [IROMYCIN C] | 3.52 µM
CCCc1c(C/C=C(\C)C/C=C/C(C)C)[nH]c(=O)c(C)c1OC(C)=O [IROMYCIN AA] | > 23.4 µM
CCCc1c(C/C=C(\C)C/C=C/C(C)C)[nH]c(=O)c(C)c1OC [IROMYCIN AM] | 2.8 µM
CCCC1(O)C(C/C=C(\C)C/C=C/C(C)C)=NC(=O)C(C)=C1O (centres undefined) [IROMYCIN E] | > 25.3 µM
CCCCC/C(C)=C/Cc1[nH]c(=O)c(C)c(O)c1CCC [IROMYCIN M] | 1.01 µM
CCCc1c(C/C=C(\C)C/C=C/C(C)(C)O)[nH]c(=O)c(C)c1OC(C)=O [IROMYCIN BA] | > 22.4 µM

system: not listed separately; test: Cytotoxicity against human HM02 cells; assay type: functional, cell-based; details: not given; summary of the method: as §1

SMILES | IC50
CCCc1c(C/C=C(\C)C/C=C/C(C)(C)O)[nH]c(=O)c(C)c1O [IROMYCIN B] | > 30 µM
CCCc1c(C/C=C(\C)C/C=C/C(C)C)[nH]c(=O)c(C)c1O [IROMYCIN A] | > 30 µM

system: Mus musculus; test: Toxicity in mouse at 100 mg/kg, ip; assay type: organism-based; design: dose 100 mg/kg, route intraperitoneal; details: in vivo

SMILES | Activity
CCCc1c(C/C=C(\C)C/C=C/C(C)C)[nH]c(=O)c(C)c1O [IROMYCIN A] | Non-toxic

system: HepG2; test: Cytotoxicity against human HepG2 cells; assay type: functional, cell-based; details: not given; summary of the method: as §1

SMILES | IC50
CCCc1c(C/C=C(\C)C/C=C/C(C)(C)O)[nH]c(=O)c(C)c1O [IROMYCIN B] | > 30 µM
CCCc1c(C/C=C(\C)C/C=C/C(C)C)[nH]c(=O)c(C)c1O [IROMYCIN A] | > 30 µM
